Consider 17 substances from ChEMBL document CHEMBL1140318, “Potent androgen antagonists based on carborane as a hydrophobic core structure” (J Med Chem, 2005).

Chain of UniProt P10275 (P10275 whole entry, the tested form may be a part): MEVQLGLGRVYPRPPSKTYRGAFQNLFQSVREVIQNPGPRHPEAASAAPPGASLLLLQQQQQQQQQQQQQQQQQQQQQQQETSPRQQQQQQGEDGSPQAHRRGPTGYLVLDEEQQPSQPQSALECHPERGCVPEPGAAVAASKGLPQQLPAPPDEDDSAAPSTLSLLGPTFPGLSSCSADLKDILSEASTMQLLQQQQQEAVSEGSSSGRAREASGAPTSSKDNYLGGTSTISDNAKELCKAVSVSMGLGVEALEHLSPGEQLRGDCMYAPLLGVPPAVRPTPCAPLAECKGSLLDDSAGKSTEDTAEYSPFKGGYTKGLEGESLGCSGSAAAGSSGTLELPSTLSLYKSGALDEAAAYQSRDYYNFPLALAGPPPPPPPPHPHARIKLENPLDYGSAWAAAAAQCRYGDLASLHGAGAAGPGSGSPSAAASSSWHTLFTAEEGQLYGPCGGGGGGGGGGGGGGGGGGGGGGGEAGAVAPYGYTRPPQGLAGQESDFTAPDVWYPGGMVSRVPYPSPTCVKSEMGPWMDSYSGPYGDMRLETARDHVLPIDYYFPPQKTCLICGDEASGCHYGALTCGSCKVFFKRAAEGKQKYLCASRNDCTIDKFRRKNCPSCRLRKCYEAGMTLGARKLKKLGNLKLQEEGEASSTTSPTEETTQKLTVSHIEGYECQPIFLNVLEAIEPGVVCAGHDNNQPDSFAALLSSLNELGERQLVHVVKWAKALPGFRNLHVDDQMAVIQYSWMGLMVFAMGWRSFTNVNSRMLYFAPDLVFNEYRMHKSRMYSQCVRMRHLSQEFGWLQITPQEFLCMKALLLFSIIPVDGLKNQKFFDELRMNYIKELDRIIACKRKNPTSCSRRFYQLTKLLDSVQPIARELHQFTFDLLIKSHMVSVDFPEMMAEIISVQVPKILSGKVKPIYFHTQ

This test concerns the target Androgen receptor (Homo sapiens) (UniProt P10275). In words: Percent displacement of [3H]DHT binding to human androgen receptor expressed in Escherichia coli strain HB-101 at 10 uM. An outline of the steps:
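GST-hAR ligand-binding domain expressed in E. coli HB-101 (1 mM IPTG, 27 °C, 4.5 h); crude sonicate diluted to 0.3-0.5 mg/mL protein (20 mM Tris-HCl pH 8.0, 0.3 M KCl, 1 mM EDTA). Incubated 15 h at 4 °C in dark with 4 nM [3H]DHT and 1 μM triamcinolone acetonide (final). Nonspecific binding measured with 200-fold unlabeled DHT. Dextran/γ-globulin-charcoal separation, supernatant scintillation-counted.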
Background: In a radioligand displacement assay an active substance lowers the binding of a labelled ligand.
For the substance “1-(3-Nitrophenyl)-1,12-dicarba-closo-dodecaborane-1-carboxylic Acid”, the Binding affinity worked out at 35%.
“1-(4-Hydroxybutyl)-12-(3-nitrophenyl)-1,12-dicarbacloso-dodecaborane” displayed a Binding affinity of 20%.
In turn, “1-Hydroxymethyl-12-(3-nitrophenyl)-1,12-dicarba-closododecaborane” registered a Binding affinity of 97%.
In the case of “1-Hydroxy-12-(4-nitrophenyl)-1,12-dicarba-closo-dodecaborane” it was 53%.
In the case of “1-(2-Hydroxyethyl)-12-(3-nitrophenyl)-1,12-dicarbacloso-dodecaborane” it was 63%; in that of “1-Hydroxymethyl-12-(3-cyanophenyl)-1,12-dicarbacloso-dodecaborane”, 95%; in that of “1-(3-Hydroxypropyl)-12-(3-nitrophenyl)-1,12-dicarbacloso-dodecaborane”, 39%.
“1-(3-Nitrophenyl)-1,12-dicarba-closo-dodecaborane” had a Binding affinity of 36%.
“1-Methoxycarbonyl-12-(3-nitrophenyl)-1,12-dicarbacloso-dodecaborane” gave a Binding affinity of 18%.
“1-(4-Nitrophenyl)-1,12-dicarba-closo-dodecaborane” registered a Binding affinity of 29%.
“1-Hydroxy-12-(4-cyanophenyl)-1,12-dicarba-closo-dodecaborane” had a Binding affinity of 50%.
As to “1-Hydroxymethyl-7-(4-nitrophenyl)-1,7-dicarba-closododecaborane”, the Binding affinity came out at 60%.
The substance “1-Hydroxymethyl-12-(4-cyanophenyl)-1,12-dicarbacloso-dodecaborane” displayed a Binding affinity of 54%.
For “1-Hydroxymethyl-12-(4-nitrophenyl)-1,12-dicarba-closodod caborane” the value was 55%.
Take “1-Hydroxymethyl-7-(3-nitrophenyl)-1,7-dicarba-closododecaborane”: the Binding affinity came to 54%.
Substance “1-Hydroxy-12-(3-nitrophenyl)-1,12-dicarba-closo-dodecaborane” showed a Binding affinity of 75%.
For “1-Hydroxy-12-(3-cyanophenyl)-1,12-dicarba-closo-dodecaborane” the value was 66%.
